From ChEMBL document CHEMBL1782018, “Novel 3alpha-methoxyserrat-14-en-21beta-ol (PJ-1) and 3beta-methoxyserrat-14-en-21beta-ol (PJ-2)-curcumin, kojic acid, quercetin, and baicalein conjugates as HIV agents” (Bioorg Med Chem, 2009)
Values after ≈ are worked out from the molar mass of the structure shown.

Columns and labels:
[1] = tested on: Human immunodeficiency virus 1; assay: Antiviral activity against HIV1 3B infected human CCR5 cells assessed as decrease in viral syncytium formation; format: functional, organism-based; conditions: Human immunodeficiency virus 1, 3B
[2] = Cytotoxicity against […] human C8166-CCR5 cells assessed as decrease in cell viability by cell associated dehydrogenase activity assay; format: cell-based
Method in brief: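 C8166-CCR5 human CD4+ T cells, grown in RPMI 1640 with 10% FBS and antibiotics, seeded at 3 × 10^4 cells per well with compound across a concentration series. Incubated at 37 °C for 72 h. Viability read by cell-associated dehydrogenase activity (CCK-8). Run in duplicate or triplicate. CC50 is the 50% cytostatic concentration.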

[3] = molecular target: Human immunodeficiency virus type 1 reverse transcriptase (Human immunodeficiency virus 1, UniProt Q72547); assay: Antiviral activity against HIV1 Reverse transcriptase activity
Method in brief: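 C8166-CCR5 human CD4+ T cells (3 × 10^4) in RPMI 1640 with 10% FBS were mixed with compound and infected with HIV-1 NL43 inoculum normalized to 1 × 10^5 cpm RT activity, then held at 37 °C. Four days after infection, supernatant RT activity was read with poly(A) template, oligo(dT) primer and [32P]TTP. Run in duplicate or triplicate. EC50 reported.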

[4] = Selectivity index, ratio of CC50 for human C8166-CCR5 cells to EC50 for HIV1 NL4-3; format: toxicity, cell-based; conditions: read-out: Ratio CC50/EC50
Method in brief: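 SI = CC50/EC50. CC50 is from the 72 h CCK-8 viability assay in uninfected C8166-CCR5 cells. EC50 is from supernatant RT activity four days after HIV-1 NL43 infection of the same cells.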

[5] = tested on: Human immunodeficiency virus 1; assay: Antiviral activity against HIV1 NL4-3 infected human C8166-CCR5 cells assessed as decrease in virus-induced cytopathicity after 72 hrs by cell associated dehydrogenase activity assay; format: functional, organism-based; conditions: Human immunodeficiency virus 1, NL4-3, C8166-CCR5, 72 h
Protease = Protease (Human immunodeficiency virus 1, UniProt Q9YQ12); assay: Inhibition of HIV1 protease activity
[6] = Selectivity index, ratio of CD50 for human MT4 cells to ID50 for HIV1; format: toxicity, cell-based; conditions: read-out: Selectivity Index

Protease, sequence (Q9YQ12 whole entry): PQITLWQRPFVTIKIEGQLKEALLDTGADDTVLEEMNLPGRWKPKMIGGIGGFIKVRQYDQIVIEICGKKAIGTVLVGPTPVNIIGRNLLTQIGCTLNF

## CC1=C[C@@H]([C@H](O)[C@H](C)[C@@H]2C[C@@H](O)[C@@]3(O)[C@@H]4CC[C@@H]5C(C)(C)O[C@@H]6CC(=O)O[C@@]56C[C@]4(O)CC[C@@]23C)OC1=O [MICRANDILACTONE C]
[1]
  EC50: 7710 µg/mL (≈ 14400 µM)
[2]
  CC50: > 200 µg/mL

## C=C(C)[C@@H]1CC[C@]2(C)CC[C@]3(C)[C@H](CC[C@@H]4[C@@]5(C)CCC(=O)C(C)(C)[C@@H]5CC[C@]43C)[C@@H]12 [LUPENONE]
[3]
  IC50: 4.94 µM

## C=C(C)[C@@H]1CC[C@]2(COC(C)=O)CC[C@]3(C)[C@H](CC[C@@H]4[C@@]5(C)CC[C@H](OC(C)=O)C(C)(C)[C@@H]5CC[C@]43C)[C@@H]12 [BETULIN DIACETATE]
[3]
  IC50: 2.66 µM

## CO[C@@H]1CC[C@]2(C)[C@H](CC[C@@]3(C)CC4=CC[C@@H]5C(C)(C)[C@H](OC(=O)CCC(=O)Oc6coc(CO)cc6=O)CC[C@@]5(C)[C@@H]4CC[C@@H]32)C1(C)C
[2]
  CC50: 22.2 µg/mL (≈ 32.6 µM)
[4]
  selectivity ratio: 5.4
[5]
  EC50: 4.13 µg/mL (≈ 6.07 µM)

## CC1(C)CC[C@]2(C(=O)O)CC[C@]3(C)C(=CC[C@@H]4[C@@]5(C)CC[C@H](O)C(C)(C)[C@@H]5CC[C@]43C)[C@@H]2C1 [OLEANOLIC ACID GLUTARYL HEMI ESTER]
Protease
  IC50: 4 µM

## CO[C@@H]1CC[C@]2(C)[C@H](CC[C@@]3(C)CC4=CC[C@@H]5C(C)(C)[C@H](OC(=O)CCC(=O)Oc6cc(-c7oc8cc(O)cc(O)c8c(=O)c7O)ccc6O)CC[C@@]5(C)[C@@H]4CC[C@@H]32)C1(C)C
[2]
  CC50: > 100 µg/mL
[4]
  selectivity ratio: 4.8
[5]
  EC50: 26.6 µg/mL (≈ 31.6 µM)

## C[C@H]1[C@H](C)CC[C@]2(C(=O)O)CC[C@]3(C)C(=CC[C@@H]4[C@@]5(C)CC[C@H](O)C(C)(C)[C@@H]5CC[C@]43C)[C@H]12 [URSOLIC ACID GLUTARYL HEMI ESTER]
Protease
  IC50: 4 µM

## CO[C@@H]1CC[C@]2(C)[C@H](CC[C@@]3(C)CC4=CC[C@@H]5C(C)(C)[C@H](OC(=O)CCC(=O)Oc6c(O)cc7oc(-c8ccccc8)cc(=O)c7c6O)CC[C@@]5(C)[C@@H]4CC[C@@H]32)C1(C)C
[2]
  CC50: > 100 µg/mL
[4]
  selectivity ratio: 4.9
[5]
  EC50: 21.4 µg/mL (≈ 26.5 µM)

## C=C(CC[C@@H](C)[C@H]1CC[C@@]2(C)[C@@H]3CC[C@H]4C(C)(C)[C@@H](OC(=O)/C=C/c5ccc(O)c(OC)c5)CC[C@@]45C[C@@]35CC[C@]12C)C(C)C
[3]
  IC50: 3.08 µM

## CO[C@@H]1CC[C@]2(C)[C@H](CC[C@@]3(C)CC4=CC[C@@H]5C(C)(C)[C@H](O)CC[C@@]5(C)[C@@H]4CC[C@@H]32)C1(C)C
[2]
  CC50: > 100 µg/mL
[5]
  EC50: > 100 µg/mL

## CO[C@H]1CC[C@]2(C)[C@H](CC[C@@]3(C)CC4=CC[C@@H]5C(C)(C)[C@H](OC(=O)CCC(=O)Oc6c(O)cc7oc(-c8ccccc8)cc(=O)c7c6O)CC[C@@]5(C)[C@@H]4CC[C@@H]32)C1(C)C
[2]
  CC50: > 100 µg/mL
[4]
  selectivity ratio: 2.3
[5]
  EC50: 55.4 µg/mL (≈ 68.4 µM)

## CC1(C)[C@H](O)CC[C@]2(C)C3=CC[C@@]4(C)[C@@H]5C[C@](C)(COC(=O)c6ccccc6)CC[C@]5(C)CC[C@]4(C)C3=CC[C@@H]12
[3]
  IC50: 4.04 µM

## COc1cc(/C=C/C(=O)O[C@H]2CC[C@]34C[C@]35CC[C@]3(C)[C@@H]([C@H](C)CCC=C(C)C)CC[C@@]3(C)[C@@H]5CC[C@H]4C2(C)C)ccc1O [GAMMA ORYZANOL]
[3]
  IC50: 3.65 µM

## CC1(C)CC[C@]2(C(=O)O)CC[C@]3(C)C(=CC[C@@H]4[C@@]5(C)CC[C@H](O)C(C)(C)[C@@H]5CC[C@]43C)[C@@H]2C1 [OLEANOLIC_ACID]
Protease
  IC50: 8 µM

## Cc1cn([C@H]2C[C@H](N=[N+]=[N-])[C@@H](CO)O2)c(=O)[nH]c1=O [ZIDOVUDINE]
[2]
  CC50: > 100 µg/mL
[4]
  selectivity ratio: > 5000
[5]
  EC50: 0.02 µg/mL (≈ 0.0748 µM)

## CC1(C)CC[C@]2(C(=O)NCCCCCC(=O)O)CC[C@]3(C)C(=CC[C@@H]4[C@@]5(C)CC[C@H](O)C(C)(C)[C@@H]5CC[C@]43C)[C@@H]2C1
Protease
  IC50: 1.7 µM

## CO[C@@H]1CC[C@]2(C)[C@H](CC[C@@]3(C)CC4=CC[C@@H]5C(C)(C)[C@H](OC(=O)CCC(=O)OCc6cc(=O)c(OC(=O)CCC(=O)O[C@@H]7CC[C@@]8(C)[C@@H]9CC[C@H]%10[C@@](C)(CC[C@@H]%11C(C)(C)[C@H](OC)CC[C@]%11%10C)CC9=CC[C@@H]8C7(C)C)co6)CC[C@@]5(C)[C@@H]4CC[C@@H]32)C1(C)C
[2]
  CC50: 4.2 µg/mL (≈ 3.44 µM)
[4]
  selectivity ratio: 35
[5]
  EC50: 0.12 µg/mL (≈ 0.0984 µM)

## CC1(C)[C@@H](O)CC[C@]2(C)[C@H]3C(=O)C=C4[C@@H]5C[C@@](C)(C(=O)O)CC[C@]5(C)CC[C@@]4(C)[C@]3(C)CC[C@@H]12 [ENOXOLONE]
[6]
  selectivity ratio: 9.6

## C[C@H]1[C@H](C)CC[C@]2(C(=O)O)CC[C@]3(C)C(=CC[C@@H]4[C@@]5(C)CC[C@H](O)C(C)(C)[C@@H]5CC[C@]43C)[C@H]12 [URSOLIC ACID]
Protease
  IC50: 8 µM

## C=C(C)[C@@H]1CC[C@]2(C(=O)O)CC[C@]3(C)[C@H](CC[C@@H]4[C@@]5(C)CC[C@H](O)C(C)(C)[C@@H]5CC[C@]43C)[C@@H]12 [BETULINIC ACID GLUTARYL HEMI ESTER]
Protease
  IC50: 4 µM

## CC1(C)CC[C@]2(C(=O)NCCCCCC(=O)O)CC[C@]3(C)C(=CC[C@@H]4[C@@]5(C)CC[C@H](OC(=O)CCCCC(=O)O)C(C)(C)[C@@H]5CC[C@]43C)[C@@H]2C1
Protease
  IC50: 1.7 µM

## CO[C@H]1CC[C@]2(C)[C@H](CC[C@@]3(C)CC4=CC[C@@H]5C(C)(C)[C@H](OC(=O)CCC(=O)Oc6cc(-c7oc8cc(O)cc(O)c8c(=O)c7O)ccc6O)CC[C@@]5(C)[C@@H]4CC[C@@H]32)C1(C)C
[2]
  CC50: > 100 µg/mL
[4]
  selectivity ratio: > 5000
[5]
  EC50: 23.2 µg/mL (≈ 27.6 µM)

## CO[C@H]1CC[C@]2(C)[C@H](CC[C@@]3(C)CC4=CC[C@@H]5C(C)(C)[C@H](OC(=O)CCC(=O)OCc6cc(=O)c(OC(=O)CCC(=O)O[C@@H]7CC[C@@]8(C)[C@@H]9CC[C@H]%10[C@@](C)(CC[C@@H]%11C(C)(C)[C@@H](OC)CC[C@]%11%10C)CC9=CC[C@@H]8C7(C)C)co6)CC[C@@]5(C)[C@@H]4CC[C@@H]32)C1(C)C
[2]
  CC50: > 100 µg/mL
[4]
  selectivity ratio: > 5000
[5]
  EC50: 5.94 µg/mL (≈ 4.87 µM)

## CO[C@H]1CC[C@]2(C)[C@H](CC[C@@]3(C)CC4=CC[C@@H]5C(C)(C)[C@H](OC(=O)CCC(=O)Oc6coc(CO)cc6=O)CC[C@@]5(C)[C@@H]4CC[C@@H]32)C1(C)C
[2]
  CC50: > 100 µg/mL
[4]
  selectivity ratio: 86.8
[5]
  EC50: 6.75 µg/mL (≈ 9.91 µM)

## C[C@H]1[C@H](C)CC[C@]2(C(=O)O)CC[C@]3(C)C(=CC[C@@H]4[C@@]5(C)CC[C@H](O)C(C)(C)[C@@H]5CC[C@]43C)[C@H]12 [URSOLIC ACID HYDROGEN MALONATE]
Protease
  IC50: 6 µM

## CO[C@H]1CC[C@]2(C)[C@H](CC[C@@]3(C)CC4=CC[C@@H]5C(C)(C)[C@H](O)CC[C@@]5(C)[C@@H]4CC[C@@H]32)C1(C)C
[2]
  CC50: > 100 µg/mL
[5]
  EC50: > 100 µg/mL
